≈ marks a conversion by molar mass, not a printed value.
Legend:
[1] = tested on: Staphylococcus aureus; assay: Antibacterial activity against methicillin resistant Staphylococcus aureus USA 300 assessed as bacterial growth inhibition incubated for overnight by microbroth dilution method; assay type: functional
Procedure, shortened: (§1)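 Microbroth dilution in Tryptic Soy Broth. DMSO stocks were diluted in TSB as 2-fold series. Overnight TSB cultures were back-diluted to OD 0.01 and mixed 1:1 with compound. Incubation was overnight at 37 °C. MIC is the lowest concentration with no visible growth (<0.1 OD600). DMSO at equivalent concentrations was checked.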

[2] = tested on: Pseudomonas aeruginosa; assay: Antibacterial activity against Pseudomonas aeruginosa NCTC 13437 assessed as bacterial growth inhibition incubated for overnight by microbroth dilution method; assay type: functional
Procedure, shortened: (§2)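 Broth microdilution in Tryptic Soy Broth. DMSO stocks were diluted in TSB as 2-fold series. Overnight TSB cultures were back-diluted to OD 0.01 and mixed 1:1 with compound. Incubation was overnight at 37 °C. MIC was the lowest concentration without visible growth (<0.1 OD600). DMSO vehicle was checked at equivalent concentrations.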

[3] = tested on: Acinetobacter baumannii; assay: Antibacterial activity against Acinetobacter baumannii ATCC 17978 assessed as bacterial growth inhibition incubated for overnight by microbroth dilution method; assay type: functional; procedure, shortened: as §2
[4] = tested on: Enterococcus faecium; assay: Antibacterial activity against vancomycin resistant Enterococcus faecium NCTC 12204 assessed as bacterial growth inhibition incubated for overnight by microbroth dilution method; assay type: functional; procedure, shortened: as §1
[5] = tested on: Acinetobacter baumannii; assay: Antibacterial activity against Acinetobacter baumannii AYE assessed as bacterial growth inhibition incubated for overnight by microbroth dilution method; assay type: functional; procedure, shortened: as §2
[6] = tested on: Staphylococcus aureus; assay: Antibacterial activity against methicillin resistant Staphylococcus aureus NCTC 13616 assessed as bacterial growth inhibition incubated for overnight by microbroth dilution method; assay type: functional; procedure, shortened: as §1
[7] = tested on: Staphylococcus aureus; assay: Antibacterial activity against methicillin sensitive Staphylococcus aureus ATCC 9144 assessed as bacterial growth inhibition incubated for overnight by microbroth dilution method; assay type: functional; procedure, shortened: as §1
[8] = tested on: Klebsiella pneumoniae; assay: Antibacterial activity against ESBL Klebsiella pneumoniae NCTC 13368 assessed as bacterial growth inhibition incubated for overnight by microbroth dilution method
[9] = tested on: Escherichia coli; assay: Antibacterial activity against Escherichia coli NCTC 12923 assessed as bacterial growth inhibition incubated for overnight by microbroth dilution method; assay type: functional; procedure, shortened: as §2
[10] = tested on: Klebsiella pneumoniae; assay: Antibacterial activity against Klebsiella pneumoniae M6 assessed as bacterial growth inhibition incubated for overnight by microbroth dilution method
[11] = tested on: Enterococcus faecalis; assay: Antibacterial activity against vancomycin sensitive Enterococcus faecalis NCTC 775 assessed as bacterial growth inhibition incubated for overnight by microbroth dilution method
[12] = tested on: Enterococcus faecalis; assay: Antibacterial activity against vancomycin resistant Enterococcus faecalis NCTC 12201 assessed as bacterial growth inhibition incubated for overnight by microbroth dilution method; assay type: functional; procedure, shortened: as §1
[13] = tested on: Staphylococcus aureus; assay: Antibacterial activity against methicillin sensitive Staphylococcus aureus 1199B assessed as bacterial growth inhibition incubated for overnight by microbroth dilution method; assay type: functional; procedure, shortened: as §1
[14] = tested on: Pseudomonas aeruginosa; assay: Antibacterial activity against Pseudomonas aeruginosa PAO1 assessed as bacterial growth inhibition incubated for overnight by microbroth dilution method; assay type: functional; procedure, shortened: as §2
[15] = tested on: Pseudomonas aeruginosa; assay: Synergistic antibacterial activity against Pseudomonas aeruginosa NCTC 13437 assessed as rifampicin MIC at <=0.25 times MIC incubated for overnight by microbroth dilution checkerboard assay; assay type: functional
Procedure, shortened: (§3)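 Checkerboard microdilution in Tryptic Soy Broth, run like the MIC assay. Overnight TSB cultures were back-diluted to OD 0.01 and added 1:1 to the combined two-fold series of both agents, then incubated overnight at 37 °C. Growth/no-growth was called at <0.1 OD600. MICs alone were read on the same plates. FIC index came from the most synergistic well; three independent repeats, mean ± SD.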

[16] = tested on: Acinetobacter baumannii; assay: Synergistic antibacterial activity against Acinetobacter baumannii ATCC 17978 assessed as rifampicin MIC at <=0.25 times MIC incubated for overnight by microbroth dilution checkerboard assay; assay type: functional
Procedure, shortened: (§4)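 Checkerboard microdilution under MIC conditions (TSB, overnight, 37 °C). Two-fold series of each agent were combined on one plate before bacteria were added, and single-agent MICs were measured on the same plate. FIC = sum of combination MIC/alone MIC for each agent, taken from the most synergistic well. Three independent repeats, mean ± SD. ≤0.5 was taken as strong synergy and 0.5–<1 as weak.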

[17] = tested on: Escherichia coli; assay: Synergistic antibacterial activity against Escherichia coli NCTC 12923 assessed as rifampicin MIC at <=0.25 times MIC incubated for overnight by microbroth dilution checkerboard assay; assay type: functional; procedure, shortened: as §4
[18] = tested on: Acinetobacter baumannii; assay: Synergistic antibacterial activity against Acinetobacter baumannii AYE assessed as fold change in rifampicin MIC at <=0.25 times MIC incubated for overnight by microbroth dilution checkerboard assay relative to rifampicin alone; assay type: functional; procedure, shortened: as §4
[19] = tested on: Acinetobacter baumannii; assay: Synergistic antibacterial activity against Acinetobacter baumannii ATCC 17978 assessed as fold change in rifampicin MIC at <=0.25 times MIC incubated for overnight by microbroth dilution checkerboard assay relative to rifampicin alone; assay type: functional; procedure, shortened: as §4
[20] = tested on: Pseudomonas aeruginosa; assay: Synergistic antibacterial activity against Pseudomonas aeruginosa PAO1 assessed as fold change in rifampicin MIC at <=0.25 times MIC incubated for overnight by microbroth dilution checkerboard assay relative to rifampicin alone; assay type: functional; procedure, shortened: as §3
[21] = tested on: Escherichia coli; assay: Synergistic antibacterial activity against Escherichia coli NCTC 12923 assessed as fold change in rifampicin MIC at <=0.25 times MIC incubated for overnight by microbroth dilution checkerboard assay relative to rifampicin alone; assay type: functional; procedure, shortened: as §4
[22] = tested on: Klebsiella pneumoniae; assay: Synergistic antibacterial activity against Klebsiella pneumoniae NCTC 13368 assessed as fold change in rifampicin MIC at <=0.25 times MIC incubated for overnight by microbroth dilution checkerboard assay relative to rifampicin alone; assay type: functional
Procedure, shortened: (§5)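 Checkerboard run under the MIC conditions (TSB, overnight, 37 °C). Antibiotic and lipoguanidine 2-fold series were combined on one plate before bacteria were added. Growth/no-growth was scored as for the MIC (<0.1 OD600). Single-agent MICs were measured on the same plates. Three independent repeats were done.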

[23] = tested on: Acinetobacter baumannii; assay: Synergistic antibacterial activity against Acinetobacter baumannii AYE assessed as rifampicin MIC at <=0.25 times MIC incubated for overnight by microbroth dilution checkerboard assay; assay type: functional; procedure, shortened: as §4
[24] = tested on: Pseudomonas aeruginosa; assay: Synergistic antibacterial activity against Pseudomonas aeruginosa NCTC 13437 assessed as fold change in rifampicin MIC at <=0.25 times MIC incubated for overnight by microbroth dilution checkerboard assay relative to rifampicin alone; assay type: functional; procedure, shortened: as §3
[25] = tested on: Klebsiella pneumoniae; assay: Synergistic antibacterial activity against Klebsiella pneumoniae NCTC 13368 assessed as rifampicin MIC at <=0.25 times MIC incubated for overnight by microbroth dilution checkerboard assay; assay type: functional; procedure, shortened: as §4
[26] = tested on: Pseudomonas aeruginosa; assay: Synergistic antibacterial activity against Pseudomonas aeruginosa PAO1 assessed as rifampicin MIC at <=0.25 times MIC incubated for overnight by microbroth dilution checkerboard assay; assay type: functional; procedure, shortened: as §3
[27] = tested on: Klebsiella pneumoniae; assay: Synergistic antibacterial activity against […] Klebsiella pneumoniae M6 assessed as rifampicin MIC at <=0.25 times MIC incubated for overnight by microbroth dilution checkerboard assay; assay type: functional; procedure, shortened: as §5

`CCCCCCCC/C=C\CCCCCCCCNC(=N)NCCCCCCCCNC(=N)NCCCCCCCC/C=C\CCCCCCCC` gave an MIC [1] of 64 µg/mL (≈ 87.8 µM), an MIC [2] greater than 128 µg/mL and an MIC [3] of 128 µg/mL (≈ 176 µM). The MIC [4] was 32 µg/mL (≈ 43.9 µM), the MIC [5] was greater than 128 µg/mL and the MIC [6] was greater than 64 µg/mL. The MIC [7] was 64 µg/mL (≈ 87.8 µM), the MIC [8] was greater than 128 µg/mL and the MIC [9] was 128 µg/mL (≈ 176 µM). It also gave an MIC [10] greater than 128 µg/mL, an MIC [11] of 64 µg/mL (≈ 87.8 µM) and an MIC [12] greater than 64 µg/mL. It also gave an MIC [13] of 32 µg/mL (≈ 43.9 µM) and an MIC [14] greater than 128 µg/mL.
Work on `CCCCCCCCCCNC(=N)NCCCCN1CCCC1` yielded an MIC [15] of 2 µg/mL, an MIC [16] of no more than 0.125 µg/mL and an MIC [17] of no more than 0.125 µg/mL. For the same compound, the “fold change (FC)” value [18] was “>=4”, the “fold change (FC)” value [19] was “>=4” and the “fold change (FC)” value [20] was “>=4”. For the same compound, the “fold change (FC)” value [21] was “>=4”, the “fold change (FC)” value [22] was “>=4” and the MIC [23] was no more than 0.125 µg/mL. For the same compound, the “fold change (FC)” value [24] was “>=4”, the MIC [25] was 0.5 µg/mL and the MIC [26] was 0.5 µg/mL. It also gave an MIC [27] of no more than 0.125 µg/mL.
`CCCCCCCC/C=C\CCCCCCCCNC(=N)NCCN(CCN)CCN` gave an MIC [1] of 4 µg/mL (≈ 9.12 µM), an MIC [2] of 32 µg/mL (≈ 72.9 µM) and an MIC [3] of 64 µg/mL (≈ 146 µM). It also gave an MIC [4] of 4 µg/mL (≈ 9.12 µM), an MIC [5] of 128 µg/mL (≈ 292 µM) and an MIC [6] of 4 µg/mL (≈ 9.12 µM). The MIC [7] was 8 µg/mL (≈ 18.2 µM), the MIC [8] was greater than 128 µg/mL and the MIC [9] was 8 µg/mL (≈ 18.2 µM). The MIC [10] was greater than 128 µg/mL, the MIC [11] was 4 µg/mL (≈ 9.12 µM) and the MIC [12] was 4 µg/mL (≈ 9.12 µM). It also gave an MIC [13] of 4 µg/mL (≈ 9.12 µM) and an MIC [14] of 64 µg/mL (≈ 146 µM).
For `CCCCCCCC/C=C\CCCCCCCCNC(=N)NCCCCCCCCCC`, the MIC [15] was 64 µg/mL, the MIC [16] was 8 µg/mL and the MIC [17] was 32 µg/mL. For the same compound, the “fold change (FC)” value [18] was 0, the “fold change (FC)” value [19] was 0 and the “fold change (FC)” value [20] was 0. The “fold change (FC)” value [21] was 0, the “fold change (FC)” value [22] was 0 and the MIC [23] was 32 µg/mL. The “fold change (FC)” value [24] was 0, the MIC [25] was 128 µg/mL and the MIC [26] was 64 µg/mL. The MIC [27] was 64 µg/mL.
`CCCCCCCCCCNC(=N)NCCCCCCCCCC` showed an MIC [15] of 64 µg/mL, an MIC [3] of 32 µg/mL (≈ 94.2 µM) and an MIC [16] of no more than 0.125 µg/mL. The MIC [5] was 16 µg/mL (≈ 47.1 µM), the MIC [17] was 8 µg/mL and the “fold change (FC)” value [18] was “>=4”. For the same compound, the MIC [8] was 16 µg/mL (≈ 47.1 µM), the MIC [9] was 64 µg/mL (≈ 188 µM) and the “fold change (FC)” value [19] was “>=4”. For the same compound, the “fold change (FC)” value [20] was 0, the “fold change (FC)” value [21] was 0 and the “fold change (FC)” value [22] was 0. The MIC [23] was no more than 0.125 µg/mL, the “fold change (FC)” value [24] was 0 and the MIC [25] was 64 µg/mL. The MIC [26] was 64 µg/mL and the MIC [27] was 32 µg/mL.
`CO[C@H]1/C=C/O[C@@]2(C)Oc3c(C)c(O)c4c(O)c(c(/C=N/N5CCN(C)CC5)c(O)c4c3C2=O)NC(=O)/C(C)=C\C=C\[C@H](C)[C@H](O)[C@@H](C)[C@@H](O)[C@@H](C)[C@H](OC(C)=O)[C@@H]1C` [RIFAMPIN] was tested, and the MIC [2] was 32 µg/mL (≈ 38.9 µM), the MIC [3] was 4 µg/mL (≈ 4.86 µM) and the MIC [5] was 16 µg/mL (≈ 19.4 µM). It also gave an MIC [8] of 32 µg/mL (≈ 38.9 µM), an MIC [9] of 16 µg/mL (≈ 19.4 µM) and an MIC [10] of 32 µg/mL (≈ 38.9 µM). The MIC [14] was 32 µg/mL (≈ 38.9 µM).
In the case of `CO[C@@H]1[C@@H](OC(N)=O)[C@@H](O)[C@H](Oc2ccc3c(O)c(NC(=O)c4ccc(O)c(CC=C(C)C)c4)c(=O)oc3c2C)OC1(C)C` [NOVOBIOCIN], the MIC [2] is reported as greater than 128 µg/mL, the MIC [3] is reported as 8 µg/mL (≈ 13.1 µM) and the MIC [5] is reported as 8 µg/mL (≈ 13.1 µM). It also gave an MIC [8] greater than 128 µg/mL, an MIC [9] greater than 128 µg/mL and an MIC [10] greater than 128 µg/mL. It also gave an MIC [14] greater than 128 µg/mL.
For `CCCCCCCCCCNC(=N)NCCCC`, the MIC [15] was 16 µg/mL, the MIC [3] was 16 µg/mL (≈ 62.6 µM) and the MIC [16] was no more than 0.125 µg/mL. For the same compound, the MIC [5] was 16 µg/mL (≈ 62.6 µM), the MIC [17] was no more than 0.125 µg/mL and the “fold change (FC)” value [18] was “>=4”. The MIC [8] was 16 µg/mL (≈ 62.6 µM), the MIC [9] was 16 µg/mL (≈ 62.6 µM) and the “fold change (FC)” value [19] was “>=4”. The “fold change (FC)” value [20] was 0, the “fold change (FC)” value [21] was “>=4” and the “fold change (FC)” value [22] was “>=4”. For the same compound, the MIC [23] was no more than 0.125 µg/mL, the “fold change (FC)” value [24] was 0 and the MIC [25] was no more than 0.125 µg/mL. For the same compound, the MIC [26] was 16 µg/mL and the MIC [27] was no more than 0.125 µg/mL.
